In ChEMBL document CHEMBL1123057, “gamma-Aminobutyric acid esters. 2. Synthesis, brain uptake, and pharmacological properties of lipid esters of gamma-aminobutyric acid” (J Med Chem, 1985):

Experiments:
[1] = Octanol:water partition coefficient is evaluated; type: physicochemical
Mus musculus [2] = experiment: Ability to penetrate the blood-brain barrier of mice was evaluated by measuring the brain penetration index (BPI) at dose 3-39 mg/Kg, administered subcutaneously; range is 0.04-1.81; type: functional, organism-based
Mus musculus [3] = experiment: BPI index was determined at 5 min after subcutaneous administration; type: functional
Method in brief: (§1)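 Balb-c mice (20 ± 2 g) received a single sc injection of the ¹⁴C-labeled ester in 0.5 mL of 25% propylene glycol in water. Brain and liver were removed at 5 min, weighed and homogenized in urea/SDS/EDTA phosphate protein solvent (pH 7.6). Aliquots were counted for ¹⁴C by liquid scintillation. BPI = brain amount per g as % of liver amount per g. Mean ± SEM, n = 3.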

Mus musculus [4] = experiment: Percent amount of compound was determined in liver per gram of tissue after 5 min of administration at a dose of 3-39 mg/Kg; range is 4.2-165; type: functional, organism-based
Mus musculus [5] = experiment: Percent amount of compound was determined in liver per gram of tissue after 5 min of administration at a dose of 67 mg/kg; type: functional, organism-based; set-up: dose 67 mg/kg; method in brief: as §1
Mus musculus [6] = experiment: Compound was evaluated for the effect on the uptake in mouse brain, at dose 78 mg/kg (ip) after a time period of 5 min; type: functional, organism-based; set-up: dose 78 mg/kg
Method in brief: (§2)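 Mice received a single systemic dose (ip or sc) of ¹⁴C-labeled compound in 0.5 mL of 0.14 N saline or 25% propylene glycol/water, depending on the compound. Brain was taken at the stated time and homogenized in 8 mL of 1% SDS/6 M urea/EDTA in 0.03 M phosphate (pH 7.4). Aliquots were counted by liquid scintillation and expressed as nmol/g brain.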

Mus musculus [7] = experiment: Compound was evaluated for the effect on the uptake in mouse brain, at dose 78 mg/Kg (ip) after a time period of 15 min; type: functional, organism-based; method in brief: as §2
Mus musculus [8] = experiment: Compound was evaluated for the effect on the uptake in mouse brain, at dose 78 mg/Kg (ip) after a time period of 30 min; type: functional, organism-based; method in brief: as §2
Mus musculus [9] = experiment: BPI index was determined at 5 min after subcutaneous administration to mice; type: functional; method in brief: as §1
Mus musculus [10] = experiment: Ability to penetrate the blood-brain barrier of mice was evaluated by measuring the brain penetration index (BPI) at dose 67 mg/Kg, administered subcutaneously; type: functional, organism-based; method in brief: as §1

| K [1] | Structure (SMILES) | Uptake (Mus musculus [2]) [nM/g] | BPI (Mus musculus [3]) | Uptake (Mus musculus [4]) [nM/g] | Uptake (Mus musculus [5]) [nM/g] | Uptake (Mus musculus [6]) [nM/g] | Uptake (Mus musculus [7]) [nM/g] | Uptake (Mus musculus [8]) [nM/g] | BPI (Mus musculus [9]) | Uptake (Mus musculus [10]) [nM/g] |
| --- | --- | --- | --- | --- | --- | --- | --- | --- | --- | --- |
| 0.004 | NCCCC(=O)O [GAMMA-AMINOBUTYRIC ACID] | 0.04 | 0.96 | 4.2 | – | – | – | – | – | – |
| 0.01 | NCCCC(=O)OCC(O)CO.O=C(O)C(F)(F)F (stereo unspecified) | – | – | – | 157 | 4.8 | 14 | 16.4 | 3 | 4.8 |
